ChEMBL document CHEMBL3763091, “Design, synthesis, and docking studies of afatinib analogs bearing cinnamamide moiety as potent EGFR inhibitors” (Bioorg Med Chem, 2016)

Tests used:
A549 = assay: Cytotoxicity against human A549 cells after 72 hrs by MTT assay; type: functional, cell-based
How it was run: (§1)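 Cells were grown in MEM with 10% FBS. About 4 × 10³ cells per well were seeded and held 24 h at 37 °C in 5% CO₂, then exposed to compound at the indicated final concentrations for 72 h. MTT was added at 5 µg/mL final for 4 h at 37 °C, and formazan was dissolved in DMSO. Absorbance was read at 492 nm against 630 nm reference. Each compound was tested three times per line, and IC₅₀ values were averaged.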

[1] = Cytotoxicity against human PC3 cells after 72 hrs by MTT assay; type: functional, cell-based, PC-3; how it was run: as §1
MCF7 = assay: Cytotoxicity against human MCF7 cells after 72 hrs by MTT assay; type: functional, cell-based; how it was run: as §1
HeLa = assay: Cytotoxicity against human HeLa cells after 72 hrs by MTT assay; type: functional, cell-based; how it was run: as §1
[2] = target: Epidermal growth factor receptor (Homo sapiens, UniProt P00533); assay: Inhibition of EGFR (unknown origin) using FAM-labeled peptide as substrate preincubated for 10 mins followed by addition of substrate by mobility shift assay
Epidermal growth factor receptor, sequence (P00533 whole entry): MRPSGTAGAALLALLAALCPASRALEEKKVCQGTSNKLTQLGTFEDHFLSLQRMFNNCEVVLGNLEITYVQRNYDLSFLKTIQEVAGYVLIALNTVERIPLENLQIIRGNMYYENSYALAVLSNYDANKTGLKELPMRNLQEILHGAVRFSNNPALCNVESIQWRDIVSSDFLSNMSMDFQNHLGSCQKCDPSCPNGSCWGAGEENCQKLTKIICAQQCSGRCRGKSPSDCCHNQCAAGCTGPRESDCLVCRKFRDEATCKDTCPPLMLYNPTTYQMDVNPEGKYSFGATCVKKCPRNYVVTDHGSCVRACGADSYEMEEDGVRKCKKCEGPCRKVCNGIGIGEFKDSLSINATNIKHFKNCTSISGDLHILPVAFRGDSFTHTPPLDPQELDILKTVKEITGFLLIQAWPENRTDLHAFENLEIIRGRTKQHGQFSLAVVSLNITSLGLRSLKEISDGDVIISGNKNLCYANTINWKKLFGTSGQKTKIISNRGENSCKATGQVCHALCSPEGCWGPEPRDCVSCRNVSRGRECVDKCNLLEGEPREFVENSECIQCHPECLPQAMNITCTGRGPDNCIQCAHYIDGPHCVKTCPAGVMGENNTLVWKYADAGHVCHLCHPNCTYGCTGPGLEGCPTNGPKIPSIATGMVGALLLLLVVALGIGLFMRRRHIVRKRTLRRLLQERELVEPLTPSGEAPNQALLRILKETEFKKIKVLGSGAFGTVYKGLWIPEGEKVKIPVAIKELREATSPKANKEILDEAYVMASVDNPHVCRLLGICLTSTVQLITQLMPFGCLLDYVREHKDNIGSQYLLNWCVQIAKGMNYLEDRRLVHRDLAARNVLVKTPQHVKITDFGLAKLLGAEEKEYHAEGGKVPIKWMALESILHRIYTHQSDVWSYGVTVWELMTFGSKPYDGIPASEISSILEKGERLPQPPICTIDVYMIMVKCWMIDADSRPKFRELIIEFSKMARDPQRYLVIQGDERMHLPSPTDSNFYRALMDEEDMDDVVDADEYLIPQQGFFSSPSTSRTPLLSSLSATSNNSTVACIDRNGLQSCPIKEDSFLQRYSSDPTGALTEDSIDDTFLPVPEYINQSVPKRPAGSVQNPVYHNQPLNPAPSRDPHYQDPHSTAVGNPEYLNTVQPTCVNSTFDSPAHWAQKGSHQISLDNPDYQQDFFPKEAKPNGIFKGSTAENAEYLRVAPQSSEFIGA

[3] = target: Vascular endothelial growth factor receptor 2 (Homo sapiens, UniProt P35968); assay: Inhibition of VEGFR2 (unknown origin) using FAM-labeled peptide as substrate preincubated for 10 mins followed by addition of substrate by mobility shift assay
Vascular endothelial growth factor receptor 2, sequence (P35968 whole entry): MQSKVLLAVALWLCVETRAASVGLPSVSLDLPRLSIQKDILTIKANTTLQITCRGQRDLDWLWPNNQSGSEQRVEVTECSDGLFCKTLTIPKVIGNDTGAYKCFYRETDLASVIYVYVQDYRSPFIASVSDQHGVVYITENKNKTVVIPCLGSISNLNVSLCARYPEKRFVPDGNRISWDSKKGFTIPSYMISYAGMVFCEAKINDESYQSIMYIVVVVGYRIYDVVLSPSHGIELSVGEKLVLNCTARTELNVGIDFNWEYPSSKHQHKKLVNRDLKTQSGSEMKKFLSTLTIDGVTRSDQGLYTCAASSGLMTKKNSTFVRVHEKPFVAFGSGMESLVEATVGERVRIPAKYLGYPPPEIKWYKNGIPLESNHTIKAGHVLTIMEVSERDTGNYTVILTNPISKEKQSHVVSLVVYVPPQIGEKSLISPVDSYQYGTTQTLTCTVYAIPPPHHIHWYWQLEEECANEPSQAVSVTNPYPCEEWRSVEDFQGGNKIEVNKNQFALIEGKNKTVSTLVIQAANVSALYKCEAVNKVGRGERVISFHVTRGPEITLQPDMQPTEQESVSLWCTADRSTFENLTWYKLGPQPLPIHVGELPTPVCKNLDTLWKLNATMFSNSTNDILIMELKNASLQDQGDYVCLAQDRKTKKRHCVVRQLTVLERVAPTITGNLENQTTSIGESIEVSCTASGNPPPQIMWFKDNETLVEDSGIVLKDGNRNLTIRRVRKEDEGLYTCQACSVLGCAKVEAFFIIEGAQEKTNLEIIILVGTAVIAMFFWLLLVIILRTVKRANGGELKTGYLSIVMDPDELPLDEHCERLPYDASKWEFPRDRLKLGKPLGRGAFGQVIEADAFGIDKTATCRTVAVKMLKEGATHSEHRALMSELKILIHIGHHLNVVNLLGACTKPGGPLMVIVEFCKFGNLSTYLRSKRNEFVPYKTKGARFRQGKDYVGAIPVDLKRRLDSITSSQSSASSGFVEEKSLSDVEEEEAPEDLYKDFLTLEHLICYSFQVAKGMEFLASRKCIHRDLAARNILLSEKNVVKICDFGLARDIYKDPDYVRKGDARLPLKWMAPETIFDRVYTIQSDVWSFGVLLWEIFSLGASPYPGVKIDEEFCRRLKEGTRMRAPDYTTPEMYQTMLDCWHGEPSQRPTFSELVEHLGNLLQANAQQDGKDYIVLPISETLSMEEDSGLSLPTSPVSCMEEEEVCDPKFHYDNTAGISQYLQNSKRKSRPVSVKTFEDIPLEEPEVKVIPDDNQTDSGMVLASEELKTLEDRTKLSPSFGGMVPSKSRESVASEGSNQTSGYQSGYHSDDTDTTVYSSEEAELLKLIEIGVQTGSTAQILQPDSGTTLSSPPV
How it was run: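 Mobility-shift kinase assay. Compounds were serially diluted in 100% DMSO and combined with enzyme for 10 min at room temperature. FAM-labeled peptide plus ATP was then added and incubated at 28 °C. The reaction was stopped with EDTA-containing buffer. Conversion was read on Caliper, and % inhibition = (max − conversion)/(max − min) × 100. IC₅₀ was averaged from at least two experiments.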

[4] = Cytotoxicity against human NSCLC cells; type: functional, cell-based
[5] = Homo sapiens, A549, 72 h, read-out: IC50
[6] = Homo sapiens, PC-3, 72 h, read-out: IC50
[7] = Homo sapiens, MCF7, 72 h, read-out: IC50

SMILES | IC50 (A549; [5]) [µM] | IC50 [1, 6] [µM] | IC50 (MCF7; [7]) [µM] | IC50 (HeLa) [µM] | IC50 [2] [µM] | IC50 [3] [µM] | IC50 (A549; a549) | IC50 (MCF7; mcf7) | IC50 ([1]; pc-3) | IC50 [4] [µM]
COc1ccc(/C=C/C(=O)Nc2cc3c(Nc4ccc(F)c(Cl)c4)ncnc3cc2O[C@H]2CCOC2)cc1 | 3.05 | 2.24 | 5.07 | 34.6 | 0.0091 | 0.886 |  |  |  | 
O=C(/C=C/c1ccc(F)cc1Cl)Nc1cc2c(Nc3ccc(F)c(Cl)c3)ncnc2cc1O[C@H]1CCOC1 | 5.19 | 7.15 | 26.2 | 37.5 |  |  |  |  |  | 
COc1cc2ncnc(Nc3ccc(F)c(Cl)c3)c2cc1NC(=O)/C=C/c1ccc(F)cc1Cl |  | 32.7 |  |  |  |  | Not Active | Not Active |  | 
COc1ccc(/C=C/C(=O)Nc2cc3c(Nc4ccc(F)c(Cl)c4)ncnc3cc2OC)cc1 |  |  |  |  |  |  | Not Active | Not Active | Not Active | 
COc1ccc(/C=C/C(=O)Nc2cc3c(Nc4ccc(F)c(Cl)c4)ncnc3cc2O[C@H]2CCOC2)c(OC)c1 | 9.35 | 2.76 | 28.6 | 26.4 |  |  |  |  |  | 
COc1ccc(OC)c(/C=C/C(=O)Nc2cc3c(Nc4ccc(F)c(Cl)c4)ncnc3cc2OC)c1 | 11.2 | 28.6 | 34.2 |  |  |  |  |  |  | 
COc1ccc(/C=C/C(=O)Nc2cc3c(Nc4ccc(F)c(Cl)c4)ncnc3cc2O[C@H]2CCOC2)c(OC)c1OC | 0.07 | 7.67 | 4.65 | 4.83 | 0.0036 | 0.478 |  |  |  | 
O=C(/C=C/c1ccccc1[N+](=O)[O-])Nc1cc2c(Nc3ccc(F)c(Cl)c3)ncnc2cc1O[C@H]1CCOC1 | 8.82 | 7.76 | 28.4 | 29.6 |  |  |  |  |  | 
COc1cc(/C=C/C(=O)Nc2cc3c(Nc4ccc(F)c(Cl)c4)ncnc3cc2O[C@H]2CCOC2)cc(OC)c1OC | 4.15 | 20.5 | 28.4 | 24.5 |  |  |  |  |  | 
COc1cc(/C=C/C(=O)Nc2cc3c(Nc4ccc(F)c(Cl)c4)ncnc3cc2O[C@H]2CCOC2)cc(OC)c1 | 10.8 | 25.6 | 30.3 | 34.2 |  |  |  |  |  | 
COc1cc(/C=C/C(=O)Nc2cc3c(Nc4ccc(F)c(Cl)c4)ncnc3cc2OC)cc(OC)c1 |  |  | 38.5 |  |  |  | Not Active |  | Not Active | 
O=C(/C=C/c1ccc([N+](=O)[O-])cc1)Nc1cc2c(Nc3ccc(F)c(Cl)c3)ncnc2cc1O[C@H]1CCOC1 | 12 | 22.8 | 26.7 | 27.4 |  |  |  |  |  | 
COc1cc(/C=C/C(=O)Nc2cc3c(Nc4ccc(F)c(Cl)c4)ncnc3cc2O[C@H]2CCOC2)cc(OC)c1O | 26.9 | 26.5 | 30.5 | 27.4 |  |  |  |  |  | 
O=C(/C=C/c1ccc(Br)cc1)Nc1cc2c(Nc3ccc(F)c(Cl)c3)ncnc2cc1O[C@H]1CCOC1 | 35.3 | 28.2 | 32.4 | 27.4 |  |  |  |  |  | 
COc1cc2ncnc(Nc3ccc(F)c(Cl)c3)c2cc1NC(=O)/C=C/c1cc(OC)c(OC)c(OC)c1 |  | 38.2 |  |  |  |  | Not Active | Not Active |  | 
COc1cc2ncnc(Nc3ccc(F)c(Cl)c3)c2cc1NC(=O)/C=C/c1ccc(C#N)cc1 |  |  |  |  |  |  | Not Active | Not Active | Not Active | 
O=C(/C=C/c1cccc(Cl)c1Cl)Nc1cc2c(Nc3ccc(F)c(Cl)c3)ncnc2cc1O[C@H]1CCOC1 | 23.2 | 27.5 | 30.1 | 30.5 |  |  |  |  |  | 
COc1cc2ncnc(Nc3ccc(F)c(Cl)c3)c2cc1NC(=O)/C=C/c1ccccc1[N+](=O)[O-] | 33.2 | 14.3 | 36.5 |  |  |  |  |  |  | 
COc1ccc(OC)c(/C=C/C(=O)Nc2cc3c(Nc4ccc(F)c(Cl)c4)ncnc3cc2O[C@H]2CCOC2)c1 | 7.3 | 8.73 | 36.3 | 26.8 |  |  |  |  |  | 
O=C(/C=C/c1cc(Br)c(O)c(Br)c1)Nc1cc2c(Nc3ccc(F)c(Cl)c3)ncnc2cc1O[C@H]1CCOC1 | 28.8 | 25.5 | 30.6 | 27.7 |  |  |  |  |  | 
COc1ccc(/C=C/C(=O)Nc2cc3c(Nc4ccc(F)c(Cl)c4)ncnc3cc2OC)c(OC)c1 | 33.2 | 38.5 | 36.6 |  |  |  |  |  |  | 
N#Cc1ccc(/C=C/C(=O)Nc2cc3c(Nc4ccc(F)c(Cl)c4)ncnc3cc2O[C@H]2CCOC2)cc1 |  | 36.6 | 9.83 |  |  |  | Not Active |  |  | 
CN(C)C/C=C/C(=O)Nc1cc2c(Nc3ccc(F)c(Cl)c3)ncnc2cc1O[C@H]1CCOC1 [AFATINIB] | 0.05 | 4.1 | 5.83 | 6.81 |  |  |  |  |  | 0.0005
